According to ChEMBL document CHEMBL5260822, “Structure-based design and synthesis of 2,4-diaminopyrimidines as EGFR L858R/T790M selective inhibitors for NSCLC” (Eur J Med Chem, 2017):
pIC50: −log10 of the molar value.

Experiments:
[1] = target: Epidermal growth factor receptor (Homo sapiens, UniProt P00533); experiment: Inhibition of wild type EGFR (unknown origin) expressed in baculovirus expression system by ELISA
Homo sapiens = species on record: Homo sapiens; experiment: Selectivity ratio, ratio of IC50 for inhibition of wild type EGFR (unknown origin) to IC50 for inhibition of EGFR L858R/T790M mutant (unknown origin)
Method in brief: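 EGFR WT and L858R/T790M kinase domains expressed in a baculovirus system and purified on Ni-NTA. Kinase activity measured by ELISA-based EGFR tyrosine kinase assay; at least three independent determinations, mean ± SD.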

[2] = target: Epidermal growth factor receptor (Homo sapiens, UniProt P00533, L858R/T790M); experiment: Inhibition of EGFR L858R/T790M mutant (unknown origin) expressed in baculovirus expression system by ELISA
Sequence of Epidermal growth factor receptor (Homo sapiens, UniProt P00533, L858R/T790M) (P00533 25-1210 T790M/L858R limits assumed): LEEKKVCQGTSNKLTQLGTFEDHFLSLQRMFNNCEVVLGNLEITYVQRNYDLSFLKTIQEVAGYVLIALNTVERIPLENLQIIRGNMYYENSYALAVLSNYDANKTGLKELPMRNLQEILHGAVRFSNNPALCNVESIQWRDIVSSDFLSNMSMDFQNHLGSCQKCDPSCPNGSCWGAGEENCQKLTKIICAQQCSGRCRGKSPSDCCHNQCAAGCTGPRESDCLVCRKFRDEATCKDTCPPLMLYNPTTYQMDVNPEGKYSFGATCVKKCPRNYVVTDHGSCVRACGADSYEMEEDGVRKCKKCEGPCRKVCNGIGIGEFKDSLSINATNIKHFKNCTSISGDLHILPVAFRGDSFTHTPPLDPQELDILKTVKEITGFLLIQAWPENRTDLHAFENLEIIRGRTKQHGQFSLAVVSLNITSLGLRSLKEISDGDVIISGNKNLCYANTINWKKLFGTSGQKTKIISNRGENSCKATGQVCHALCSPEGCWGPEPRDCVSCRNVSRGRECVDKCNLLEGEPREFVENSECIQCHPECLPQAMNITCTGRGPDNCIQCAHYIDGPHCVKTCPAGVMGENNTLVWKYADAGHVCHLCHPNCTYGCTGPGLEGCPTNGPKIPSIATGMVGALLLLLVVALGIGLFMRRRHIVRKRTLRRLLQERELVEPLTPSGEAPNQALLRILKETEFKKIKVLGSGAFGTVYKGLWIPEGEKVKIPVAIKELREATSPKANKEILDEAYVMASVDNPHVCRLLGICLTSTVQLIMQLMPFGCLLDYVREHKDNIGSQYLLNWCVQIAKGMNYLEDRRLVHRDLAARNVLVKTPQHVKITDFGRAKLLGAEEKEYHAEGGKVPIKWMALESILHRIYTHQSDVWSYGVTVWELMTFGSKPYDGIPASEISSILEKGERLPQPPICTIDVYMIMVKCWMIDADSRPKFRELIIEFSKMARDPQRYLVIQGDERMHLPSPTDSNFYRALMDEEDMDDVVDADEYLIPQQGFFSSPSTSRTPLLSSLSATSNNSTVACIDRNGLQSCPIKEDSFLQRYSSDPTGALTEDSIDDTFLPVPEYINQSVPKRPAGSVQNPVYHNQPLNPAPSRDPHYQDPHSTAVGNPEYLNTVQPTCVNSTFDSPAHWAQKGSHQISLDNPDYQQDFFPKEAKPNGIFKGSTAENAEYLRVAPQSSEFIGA

A-431 = experiment: Antiproliferative activity against human A-431 cells harboring wild type EGFR assessed as inhibition of cell proliferation incubated for 72 hrs by sulforhodamine B colorimetric assay; assay type: functional, cell-based; conditions: A-431, 72 h
NCI-H1975 = experiment: Antiproliferative activity against human NCI-H1975 cells harboring EGFR L858R/T790M double mutant assessed as inhibition of cell proliferation incubated for 72 hrs by sulforhodamine B colorimetric assay; assay type: functional, cell-based; conditions: NCI-H1975, 72 h
[3] = target: Epidermal growth factor receptor (Homo sapiens, UniProt P00533, T790M); experiment: Inhibition of EGFR T790M mutant (unknown origin) expressed in baculovirus expression system by ELISA
Sequence of Epidermal growth factor receptor (Homo sapiens, UniProt P00533, T790M) (P00533 25-1210 T790M limits assumed): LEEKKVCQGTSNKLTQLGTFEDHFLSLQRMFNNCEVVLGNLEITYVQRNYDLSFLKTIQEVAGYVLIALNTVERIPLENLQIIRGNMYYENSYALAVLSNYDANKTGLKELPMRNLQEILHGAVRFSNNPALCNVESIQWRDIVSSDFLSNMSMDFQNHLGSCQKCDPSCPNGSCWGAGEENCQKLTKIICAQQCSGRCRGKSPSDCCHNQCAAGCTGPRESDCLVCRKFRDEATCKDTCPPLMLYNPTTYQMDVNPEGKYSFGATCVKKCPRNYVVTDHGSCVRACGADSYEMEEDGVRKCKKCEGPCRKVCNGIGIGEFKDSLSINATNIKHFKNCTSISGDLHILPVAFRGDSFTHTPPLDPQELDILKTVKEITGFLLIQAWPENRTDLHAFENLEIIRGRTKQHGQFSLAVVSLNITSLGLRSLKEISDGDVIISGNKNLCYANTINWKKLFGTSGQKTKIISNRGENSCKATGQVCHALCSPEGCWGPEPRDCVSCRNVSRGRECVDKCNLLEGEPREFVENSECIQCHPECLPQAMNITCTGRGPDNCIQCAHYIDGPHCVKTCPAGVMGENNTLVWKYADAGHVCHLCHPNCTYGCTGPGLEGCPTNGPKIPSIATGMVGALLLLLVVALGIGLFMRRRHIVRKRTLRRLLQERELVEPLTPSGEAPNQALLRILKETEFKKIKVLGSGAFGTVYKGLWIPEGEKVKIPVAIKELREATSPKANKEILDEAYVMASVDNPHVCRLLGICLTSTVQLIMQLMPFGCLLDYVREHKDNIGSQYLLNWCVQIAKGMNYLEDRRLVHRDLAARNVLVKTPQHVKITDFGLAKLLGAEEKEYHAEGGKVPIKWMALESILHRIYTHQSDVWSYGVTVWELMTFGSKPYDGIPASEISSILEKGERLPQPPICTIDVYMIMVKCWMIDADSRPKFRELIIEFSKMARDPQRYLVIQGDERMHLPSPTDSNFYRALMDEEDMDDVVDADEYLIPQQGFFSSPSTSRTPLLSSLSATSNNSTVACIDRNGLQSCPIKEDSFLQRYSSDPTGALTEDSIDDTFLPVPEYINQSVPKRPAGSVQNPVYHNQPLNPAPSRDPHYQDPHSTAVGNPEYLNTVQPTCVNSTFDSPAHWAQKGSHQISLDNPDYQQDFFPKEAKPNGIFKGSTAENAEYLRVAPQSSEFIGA

Sequence of Epidermal growth factor receptor (Homo sapiens, UniProt P00533) (P00533 whole entry): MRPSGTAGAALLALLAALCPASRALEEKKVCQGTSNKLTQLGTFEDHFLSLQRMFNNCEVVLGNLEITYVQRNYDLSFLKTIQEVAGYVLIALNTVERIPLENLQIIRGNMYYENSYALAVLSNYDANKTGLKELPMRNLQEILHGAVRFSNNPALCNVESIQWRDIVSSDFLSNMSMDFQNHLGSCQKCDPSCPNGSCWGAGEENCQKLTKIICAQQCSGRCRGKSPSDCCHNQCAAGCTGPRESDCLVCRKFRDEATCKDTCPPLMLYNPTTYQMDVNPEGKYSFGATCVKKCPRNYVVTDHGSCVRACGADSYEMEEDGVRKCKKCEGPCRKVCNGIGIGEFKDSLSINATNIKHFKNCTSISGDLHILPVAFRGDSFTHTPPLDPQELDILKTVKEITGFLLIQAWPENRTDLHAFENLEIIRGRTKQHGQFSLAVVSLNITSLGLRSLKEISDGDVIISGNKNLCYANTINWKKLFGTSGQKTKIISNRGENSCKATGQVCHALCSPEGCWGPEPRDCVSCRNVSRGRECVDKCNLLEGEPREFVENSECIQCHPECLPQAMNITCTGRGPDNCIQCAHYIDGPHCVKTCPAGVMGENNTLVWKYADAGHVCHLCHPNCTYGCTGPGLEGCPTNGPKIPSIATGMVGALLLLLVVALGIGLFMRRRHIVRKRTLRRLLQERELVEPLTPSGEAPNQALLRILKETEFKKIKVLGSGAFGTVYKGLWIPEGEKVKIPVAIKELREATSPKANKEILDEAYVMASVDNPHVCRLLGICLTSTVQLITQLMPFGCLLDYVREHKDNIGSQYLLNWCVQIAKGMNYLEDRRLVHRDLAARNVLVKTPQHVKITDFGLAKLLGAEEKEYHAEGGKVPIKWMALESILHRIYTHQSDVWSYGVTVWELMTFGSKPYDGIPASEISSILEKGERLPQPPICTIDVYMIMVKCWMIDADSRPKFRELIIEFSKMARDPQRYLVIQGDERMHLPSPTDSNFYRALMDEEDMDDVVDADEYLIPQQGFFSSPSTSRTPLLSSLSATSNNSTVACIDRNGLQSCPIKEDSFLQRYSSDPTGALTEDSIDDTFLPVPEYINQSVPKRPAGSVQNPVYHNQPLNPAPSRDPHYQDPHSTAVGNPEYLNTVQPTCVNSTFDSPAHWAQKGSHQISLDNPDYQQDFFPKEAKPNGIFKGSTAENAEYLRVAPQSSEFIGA

Structure (SMILES)	pIC50 [1]	Ratio IC50 (Homo sapiens)	pIC50 [2]	pIC50 (A-431)	pIC50 (NCI-H1975)	pIC50 [3]
CN1CCN(c2ccc(Nc3ncc(Br)c(Nc4ccc5c(c4)CCC5)n3)cc2)CC1	5.17	194	7.46			
C=CC(=O)Nc1cc(Nc2ncc(Br)c(Nc3ccc4cc[nH]c4c3)n2)ccc1N1CCN(C)CC1	6.63		7.79	6.97	6.35	
CN1CCN(c2ccc(Nc3ncc([N+](=O)[O-])c(Nc4ccc5[nH]ccc5c4)n3)cc2)CC1	< 6.00		6.04			< 6.00
CN1CCN(c2ccc(Nc3ncc(Br)c(Nc4ccc5ncccc5c4)n3)cc2)CC1	< 5.00		5.11			
CN1CCN(c2ccc(Nc3nccc(Nc4ccc5[nH]ccc5c4)n3)cc2)CC1	7.31		6.66			7.00
C=CC(=O)Nc1cc(Nc2ncc(Br)c(Nc3ccc4cc[nH]c4c3)n2)ccc1N(C)CCN(C)C	8.06		6.70	6.84	6.95	
C=CC(=O)Nc1cc(Nc2ncc(Br)c(Nc3ccc4c(c3)CCC4)n2)ccc1N1CCN(C)CC1	6.33		7.56	6.87	6.51	
CC(=O)N1CCc2cc(Nc3nc(Nc4ccc(N5CCN(C)CC5)cc4)ncc3Br)ccc21	4.84	2	5.22			
CN1CCN(c2ccc(Nc3ncc(C(F)(F)F)c(Nc4ccc5[nH]ccc5c4)n3)cc2)CC1	< 6.00		6.92			6.99
CN1CCN(c2ccc(Nc3ncc(Br)c(Nc4ccc5cc[nH]c5c4)n3)cc2)CC1	5.85	74	7.72			
CC(=O)N1CCc2ccc(Nc3nc(Nc4ccc(N5CCN(C)CC5)cc4)ncc3Br)cc21	5.24		5.07			
Cc1cnc(Nc2ccc(N3CCN(C)CC3)cc2)nc1Nc1ccc2[nH]ccc2c1	< 6.00		6.77			6.71
CN1CCN(c2ccc(Nc3ncc(Br)c(Nc4ccc5[nH]ccc5c4)n3)cc2)CC1	< 6.00	23	7.46			7.28
CN1CCN(c2ccc(Nc3ncc(F)c(Nc4ccc5[nH]ccc5c4)n3)cc2)CC1	< 6.00		6.74			6.63
COc1cnc(Nc2ccc(N3CCN(C)CC3)cc2)nc1Nc1ccc2[nH]ccc2c1	< 6.00		6.81			6.65
C=CC(=O)Nc1cccc(Oc2nc(Nc3ccc(N4CCN(C)CC4)cc3OC)ncc2Cl)c1				5.89	6.89	
CN1CCN(c2ccc(Nc3ncc(Br)c(Nc4ccc5[nH]ncc5c4)n3)cc2)CC1	6.41	10	7.41			
CN1CCN(c2ccc(Nc3ncc(Cl)c(Nc4ccc5[nH]ccc5c4)n3)cc2)CC1	6.25		7.34			6.98
CN1CCN(c2ccc(Nc3ncc(Br)c(Nc4ccc5ccn(C)c5c4)n3)cc2)CC1	5.89	62	7.68			
CN1CCN(c2ccc(Nc3ncc(Br)c(Nc4ccc5nccnc5c4)n3)cc2)CC1	6.39	2	6.63			
C=CC(=O)Nc1cc(Nc2ncc(Br)c(Nc3ccc4c(c3)CCC4)n2)ccc1N(C)CCN(C)C	7.58		9.22	6.59	6.97	
C=CC(=O)Nc1cc(Nc2ncc(Br)c(Nc3ccc4ccn(C)c4c3)n2)ccc1N1CCN(C)CC1				6.70	6.72	
CN1CCN(c2ccc(Nc3ncc(Br)c(Nc4ccc5cn[nH]c5c4)n3)cc2)CC1	5.96	26	7.37			
CN1CCN(c2ccc(Nc3ncc(Br)c(Nc4ccc5[nH]c(Cc6cccc(F)c6)cc5c4)n3)cc2)CC1	6.49	7	7.31			
